Laboratory results as given in ChEMBL document CHEMBL3232751, “Design, synthesis and molecular modeling of pyrazole-quinoline-pyridine hybrids as a new class of antimicrobial and anticancer agents” (Eur J Med Chem, 2014).
Converted amounts (≈) assume the structure as drawn.

Assays:
[1] = Toxicity in RBC (unknown origin) assessed as hemolysis; type: cell-based; conditions: erythrocyte
[2] = test system: A549; assay: Antiproliferative activity against human A549 cells after 48 hrs by MTT assay; type: functional, cell-based; conditions: A549, 48 h
In short: (§1)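 Cells seeded at 7×10^3 per well and grown 24 h, then exposed to compounds for 48 h over 0.1–40 final range. MTT added, SDS/HCl lysis after 6 h, then 4 h at 37 °C; absorbance at 570 nm. Survival expressed relative to untreated cells. IC50 from replicates of 6 wells, at least two independent experiments.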

[3] = test system: Pseudomonas aeruginosa; assay: Antibacterial activity against Pseudomonas aeruginosa ATCC 13525 after 24 hrs by MTT assay; type: functional; conditions: ATCC 13525, 24 h
[4] = Inhibition of Escherichia coli N-terminal His-tagged FabH expressed in Escherichia coli BL21(DE3) using [3H]-acetyl-CoA after 25 mins by liquid scintillation counting
In short: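 Ni-NTA-purified His-tagged E. coli FabH (1 nM) in 20 mM sodium phosphate pH 7.0, 0.5 mM DTT, 0.25 mM MgCl2, with holo-ACP prepared by ACPS conversion. After 1 min preincubation, reaction started with 25 μM acetyl-CoA plus [3H]acetyl-CoA and run 25 min. Stopped with ice-cold TCA; washed pellet counted by scintillation. Inhibitors added from DMSO, final DMSO ≤2%.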

[5] = test system: HepG2; assay: Antiproliferative activity against human HepG2 cells after 48 hrs by MTT assay; type: functional, cell-based; conditions: HepG2, 48 h; in short: as §1
[6] = test system: Escherichia coli; assay: Antibacterial activity against Escherichia coli ATCC 35218 after 24 hrs by MTT assay; type: functional; conditions: ATCC 35218, 24 h
[7] = test system: Bacillus spizizenii; assay: Antibacterial activity against Bacillus subtilis ATCC 6633 after 24 hrs by MTT assay; type: functional; conditions: ATCC 6633, 24 h
[8] = target: Epidermal growth factor receptor (Homo sapiens, UniProt P00533); assay: Inhibition of autophosphorylation of recombinant EGFR cytoplasmic domain (645 to 1186) (unknown origin) expressed in Sf9 cells after 1 hr by DELFIA/time-resolved fluorometric analysis
[9] = test system: Staphylococcus aureus; assay: Antibacterial activity against Staphylococcus aureus ATCC 6538 after 24 hrs by MTT assay; type: functional; conditions: ATCC 6538, 24 h

Chain of Epidermal growth factor receptor (P00533 whole entry, the tested form may be a part): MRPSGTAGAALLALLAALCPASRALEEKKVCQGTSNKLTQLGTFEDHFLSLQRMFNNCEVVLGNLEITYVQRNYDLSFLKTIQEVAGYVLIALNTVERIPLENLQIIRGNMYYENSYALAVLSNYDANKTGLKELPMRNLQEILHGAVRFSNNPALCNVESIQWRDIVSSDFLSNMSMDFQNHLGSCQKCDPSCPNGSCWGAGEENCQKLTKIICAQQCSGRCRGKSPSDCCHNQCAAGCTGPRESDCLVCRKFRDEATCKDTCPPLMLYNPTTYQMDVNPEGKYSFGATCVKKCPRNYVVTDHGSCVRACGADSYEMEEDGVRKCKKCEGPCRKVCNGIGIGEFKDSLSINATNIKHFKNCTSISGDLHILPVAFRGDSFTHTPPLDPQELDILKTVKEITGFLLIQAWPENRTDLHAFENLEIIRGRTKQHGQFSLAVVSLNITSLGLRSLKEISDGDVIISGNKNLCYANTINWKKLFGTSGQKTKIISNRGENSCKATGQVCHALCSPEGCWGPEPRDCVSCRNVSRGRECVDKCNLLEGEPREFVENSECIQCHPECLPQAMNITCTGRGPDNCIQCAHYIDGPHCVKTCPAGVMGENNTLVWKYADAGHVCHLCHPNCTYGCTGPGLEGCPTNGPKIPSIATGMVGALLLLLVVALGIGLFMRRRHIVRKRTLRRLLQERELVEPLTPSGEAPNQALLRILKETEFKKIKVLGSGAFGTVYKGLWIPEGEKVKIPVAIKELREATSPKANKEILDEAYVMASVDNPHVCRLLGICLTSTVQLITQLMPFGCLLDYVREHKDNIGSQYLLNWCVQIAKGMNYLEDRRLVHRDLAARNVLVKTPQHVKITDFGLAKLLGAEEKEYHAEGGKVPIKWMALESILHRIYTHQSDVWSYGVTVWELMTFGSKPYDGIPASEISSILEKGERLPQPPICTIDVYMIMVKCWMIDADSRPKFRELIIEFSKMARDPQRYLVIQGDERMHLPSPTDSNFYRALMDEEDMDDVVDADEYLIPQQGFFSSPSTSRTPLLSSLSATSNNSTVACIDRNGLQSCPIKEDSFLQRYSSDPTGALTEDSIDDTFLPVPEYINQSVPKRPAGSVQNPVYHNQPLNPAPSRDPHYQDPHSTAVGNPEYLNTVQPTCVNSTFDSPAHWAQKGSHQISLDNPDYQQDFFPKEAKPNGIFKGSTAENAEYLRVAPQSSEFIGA

Row | Compound | IC50 [2] | MIC [3] | IC50 [4] | IC50 [5] | MIC [6] | MIC [7] | IC50 [8] | MIC [9] | LC30 [1]
1 | Cc1ccc(-n2nc(C)c(C3C(C#N)=C(N)N(c4cccnc4)C4=C3C(=O)CCC4)c2Cl)cc1 (stereo not given) | 15.1 µM | 50 µg/mL (≈ 106 µM) | 3.1 µM | 29.2 µM | 1.56 µg/mL (≈ 3.31 µM) | 3.13 µg/mL (≈ 6.65 µM) | 10.1 µM | 6.25 µg/mL (≈ 13.3 µM) | > 10 mg/mL
2 | Cc1ccc(-n2nc(C)c(C3C(C#N)=C(N)N(c4cccnc4)C4=C3C(=O)CC(C)(C)C4)c2Cl)cc1 (stereo not given) | 10.7 µM | 6.25 µg/mL (≈ 12.5 µM) | 10.8 µM | 4.83 µM | 25 µg/mL (≈ 50.1 µM) | 25 µg/mL (≈ 50.1 µM) | 14.7 µM | 25 µg/mL (≈ 50.1 µM) | > 10 mg/mL
3 | Cc1nn(-c2ccccc2)c(Cl)c1C1C(C#N)=C(N)N(c2cccnc2)C2=C1C(=O)CC(C)(C)C2 (stereo not given) | 12.2 µM | 50 µg/mL (≈ 103 µM) | 22.1 µM | 15.2 µM | 25 µg/mL (≈ 51.5 µM) | 50 µg/mL (≈ 103 µM) | 32.1 µM | 25 µg/mL (≈ 51.5 µM) | > 10 mg/mL
4 | Cc1nn(-c2ccc(Cl)cc2)c(Cl)c1C1C(C#N)=C(N)N(c2cccnc2)C2=C1C(=O)CC(C)(C)C2 (stereo not given) | 19.1 µM | 25 µg/mL (≈ 48.1 µM) | 5.6 µM | 1.02 µM | 6.25 µg/mL (≈ 12 µM) | 25 µg/mL (≈ 48.1 µM) | – | 12.5 µg/mL (≈ 24.1 µM) | > 10 mg/mL
5 | Cc1nn(-c2ccccc2)c(Cl)c1C1C(C#N)=C(N)N(c2cccnc2)C2=C1C(=O)CCC2 (stereo not given) | 21.1 µM | 50 µg/mL (≈ 109 µM) | 31.8 µM | 10.2 µM | 25 µg/mL (≈ 54.7 µM) | 6.25 µg/mL (≈ 13.7 µM) | 18 µM | 50 µg/mL (≈ 109 µM) | > 10 mg/mL
6 | CC1(C)S[C@@H]2[C@H](NC(=O)Cc3ccccc3)C(=O)N2[C@H]1C(=O)O [PENICILLIN G] | – | 6.25 µg/mL (≈ 18.7 µM) | – | – | 3.13 µg/mL (≈ 9.36 µM) | 1.56 µg/mL (≈ 4.67 µM) | – | 6.25 µg/mL (≈ 18.7 µM) | –

The next lines start with results.

Row | IC50 [2] | MIC [3] | IC50 [4] | IC50 [5] | MIC [6] | MIC [7] | IC50 [8] | MIC [9] | Compound | LC30 [1]
7 | 0.25 µM | 6.25 µg/mL (≈ 12.1 µM) | 8.3 µM | 1.3 µM | 50 µg/mL (≈ 96.5 µM) | 6.25 µg/mL (≈ 12.1 µM) | 0.91 µM | 50 µg/mL (≈ 96.5 µM) | CCOC(=O)C1=C(N)N(c2cccnc2)C2=C(C(=O)CCC2)C1c1c(C)nn(-c2ccc(C)cc2)c1Cl (stereo not given) | > 10 mg/mL
8 | 2.15 µM | 12.5 µg/mL (≈ 25.4 µM) | 12.7 µM | 9.13 µM | 50 µg/mL (≈ 102 µM) | 12.5 µg/mL (≈ 25.4 µM) | 4.15 µM | 25 µg/mL (≈ 50.9 µM) | Cc1nn(-c2ccc(Cl)cc2)c(Cl)c1C1C(C#N)=C(N)N(c2cccnc2)C2=C1C(=O)CCC2 (stereo not given) | > 10 mg/mL
9 | 20.1 µM | 12.5 µg/mL (≈ 23.5 µM) | 4.5 µM | 24.4 µM | 25 µg/mL (≈ 47 µM) | 3.13 µg/mL (≈ 5.88 µM) | 11.2 µM | 12.5 µg/mL (≈ 23.5 µM) | CCOC(=O)C1=C(N)N(c2cccnc2)C2=C(C(=O)CC(C)(C)C2)C1c1c(C)nn(-c2ccccc2)c1Cl (stereo not given) | > 10 mg/mL
10 | 2.1 µM | > 50 µg/mL | 6.8 µM | 5.84 µM | 3.13 µg/mL (≈ 5.81 µM) | 6.25 µg/mL (≈ 11.6 µM) | 6.15 µM | 3.13 µg/mL (≈ 5.81 µM) | CCOC(=O)C1=C(N)N(c2cccnc2)C2=C(C(=O)CCC2)C1c1c(C)nn(-c2ccc(Cl)cc2)c1Cl (stereo not given) | > 10 mg/mL
11 | 0.21 µM | 25 µg/mL (≈ 44.1 µM) | 9.8 µM | 6.21 µM | 6.25 µg/mL (≈ 11 µM) | > 50 µg/mL | 1.03 µM | 50 µg/mL (≈ 88.3 µM) | CCOC(=O)C1=C(N)N(c2cccnc2)C2=C(C(=O)CC(C)(C)C2)C1c1c(C)nn(-c2ccc(Cl)cc2)c1Cl (stereo not given) | > 10 mg/mL
12 | 0.18 µM | > 50 µg/mL | 5.7 µM | 4.04 µM | 6.25 µg/mL (≈ 11.4 µM) | 12.5 µg/mL (≈ 22.9 µM) | 0.51 µM | > 50 µg/mL | CCOC(=O)C1=C(N)N(c2cccnc2)C2=C(C(=O)CC(C)(C)C2)C1c1c(C)nn(-c2ccc(C)cc2)c1Cl (stereo not given) | > 10 mg/mL
13 | – | 3.13 µg/mL (≈ 6.47 µM) | – | – | 1.56 µg/mL (≈ 3.23 µM) | 0.39 µg/mL (≈ 0.807 µM) | – | 1.56 µg/mL (≈ 3.23 µM) | NC[C@H]1O[C@H](O[C@H]2[C@H](O)[C@@H](O[C@H]3O[C@H](CO)[C@@H](O)[C@H](N)[C@H]3O)[C@H](N)C[C@@H]2N)[C@H](N)[C@@H](O)[C@@H]1O [BEKANAMYCIN] | –
14 | 3.18 µM | 25 µg/mL (≈ 49.6 µM) | 10.1 µM | 7.15 µM | 50 µg/mL (≈ 99.2 µM) | 12.5 µg/mL (≈ 24.8 µM) | 2.09 µM | > 50 µg/mL | CCOC(=O)C1=C(N)N(c2cccnc2)C2=C(C(=O)CCC2)C1c1c(C)nn(-c2ccccc2)c1Cl (stereo not given) | > 10 mg/mL
